A selection: hits, their analogues and other compounds. The true share with any hit is near 2.3%.
TRPC4 block: inhibitors of mouse TRPC4 channel, primary screen, Fluo4 calcium, HEK293 TRPC4beta/mu-opioid cells; Short transient receptor potential channel 4 (Mus musculus), Q9QUQ5; DAMGO-evoked Fluo4 calcium flux; hits give low values; B-score at 10 µM; actives 0.39% (n = 300,000);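 active means B-score over 3 SD under the library average, no early fluorescence shift, positive overall ratio signal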
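Assay system: HEK293 cells with stable TRPC4beta plus mu-opioid receptor expression; Probe or stimulus: DAMGO in two steps, submaximal then maximal; Dosing: single-point compound dosing; Measured by: Fluo4 calcium-dye fluorescence, kinetic read; Read-out basis: B score from integrated Fluo4 fluorescence ratio.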
TRPC4 agonist: activators of mouse TRPC4 channel, primary screen, Fluo4 calcium, HEK293 TRPC4beta/mu-opioid cells; B-score at 10 µM; Fluo4 calcium fluorescence; hits give high values; actives 0.49% (n = 310,000);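 active means B-score above 5 SD of library B-scores, and initial fluorescence ratio not above library mean plus 5 SD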;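 further: positive B-score marks a calcium rise read as TRPC4 activation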
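System – HEK293 cells stably co-expressing mouse TRPC4beta and mu-opioid receptor · Signal – Fluo4 calcium-sensitive dye fluorescence, kinetic, 1 Hz baseline · Benchmarks – buffer (low) and maximal DAMGO (high) · Read-out – B score of integrated fluorescence ratio per well · Incubation – dye loading 45 min room temperature, 110 s kinetic read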
TRPC6 act: mouse TRPC6 channel activators, primary screen, cell-based, HEK293, membrane potential dye; HEK293-TRPC6 membrane potential dye fluorescence; hits give high values; actives 0.13% (n = 310,000); Short transient receptor potential channel 6 (Mus musculus), Q61143; B-score at 10 µM;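 active means B-score of the integrated fluorescence ratio above library mean plus 3 SD, and starting fluorescence ratio within library mean plus 5 SD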;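 further: higher score means more depolarization so channel activation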
TRPC6 inhibitor: mouse TRPC6 channel inhibitors, primary screen, cell-based, HEK293, membrane potential dye | Short transient receptor potential channel 6 (Mus musculus), Q61143 | ACh-evoked depolarization; hits give low values | B-score at 10 µM | actives 1.1% (n = 310,000) | AID 2553, 2010;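 active means B-score under library mean minus 3 SD, initial fluorescence not abnormally high, positive integrated signal ratio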;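 further: B-score derived from integrated fluorescence ratio over the kinetic read; more negative B-score means stronger inhibition of depolarization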
TRPC4 potent: positive allosteric modulators of TRPC4, primary screen, cell-based, mouse TRPC4beta, HEK293 mu-opioid, Fluo-4 calcium; Short transient receptor potential channel 4 (Mus musculus), Q9QUQ5; B-score at 10 µM; AID 2227, 2009; DAMGO EC20, Fluo-4 Ca2+ flux; hits give high values; actives 0.42% (n = 310,000);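 active means B-score of calcium response area above 5 SD of library B-scores, with initial fluorescence ratio within 5 SD of library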;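 further: B-score of integrated fluorescence ratio over time as area under calcium response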
HEK293 MPD ctr: parental HEK293 membrane potential modulation, confirmation, counter-screen for TRPC6 modulator project, cell-based | membrane potential dye fluorescence | shares compounds with TRPC6 inhibitor | actives 51% (n = 2,400) | membrane potential signal change, % at 10 µM;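 active means membrane potential signal moves up or down beyond 5 SD from buffer-only wells, on both duplicate plates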
HEK293 MPD ctr 2: parental HEK293 nonspecific activity of TRPC6 modulators, second screen | shares compounds with TRPC6 inhibitor | membrane potential dye fluorescence; after compound, maximal acetylcholine stimulation | inhibition, % at 10 µM | actives 14% (n = 2,400) | AID 488926;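 active means membrane potential signal drops by more than 5 SD from the mean control signal, in both duplicate plates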;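 further: plate controls were acetylcholine ECmax control wells for no effect and buffer only wells for full effect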
TRPC4 ctr mod: TRPC4 modulation by TRPC6 hit compounds, confirmation, selectivity assay for TRPC6 modulator project, cell-based, HEK293 TRPC4/mu-opioid, membrane potential dye, mouse | actives 69% (n = 2,400) | membrane potential fluorescence | percent change from control (negative = decrease, positive = increase), % at 10 µM | shares compounds with TRPC6 inhibitor;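 active means membrane potential signal moved up or down beyond 5 SD of buffer control wells, in both duplicate plates, actives on both sides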;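 further: plate controls were assay buffer wells for no effect and DAMGO maximal-effect wells for full effect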
TRPC4 ctr inh 2: second selectivity test of TRPC6 modulators against mouse TRPC4. shares compounds with TRPC6 inhibitor. HEK293 TRPC4/mu-opioid, membrane potential dye fluorescence; stimulated with maximal-effect DAMGO. inhibition, % at 10 µM. actives 55% (n = 2,400);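 active means drop in membrane potential signal beyond 5 SD of the control wells in both duplicate plates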;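 further: TRPC4 counter screen for TRPC6 hits run under conditions tuned for TRPC6 not TRPC4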
TRPC6 block conf: mouse TRPC6 channel inhibitors, confirmation, HEK293 cells, membrane potential dye, duplicate. actives 43% (n = 3,300). shares compounds with TRPC6 inhibitor. AID 488960, 2010. inhibition, % at 10 µM. ACh-evoked depolarization;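 active means fluorescence ratio falls more than 5 SD below the full-stimulation control mean, in both duplicate runs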;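 further: integrated fluorescence ratio of peak minus minimum over baseline after agonist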
TRPC6 act confirm: mouse TRPC6 channel activators, confirmation, HEK293 cells, membrane potential dye, duplicate; HEK293-TRPC6 membrane potential dye fluorescence, FDSS; activation, % at 10 µM; actives 11% (n = 2,800); shares compounds with TRPC6 inhibitor;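 active means ratio signal rise beyond 5 SD above unstimulated control wells' mean, seen in both duplicate runs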;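 further: plate controls were buffer EC0 wells for no effect and acetylcholine ECmax response for full effect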
Active calls of the source: *; i = inactive; . = no result shown.

SMILES	TRPC4 block	TRPC4 agonist	TRPC6 act	TRPC6 inhibitor	TRPC4 potent	HEK293 MPD ctr	HEK293 MPD ctr 2	TRPC4 ctr mod	TRPC4 ctr inh 2	TRPC6 block conf	TRPC6 act confirm
CN1CCN(c2ccccc2NC(=O)COc2ccc(Br)cc2)CC1	i	i	i	-5.1*	i	i	i	18%*	i	i	i
COc1ccc(NC(=O)c2ccco2)cc1S(=O)(=O)N1CCCCC1	i	i	i	i	i	.	.	.	.	.	.
COc1cccc(C2CC(c3cccc(Br)c3)n3ncnc3N2)c1 (stereo unspecified)	i	i	i	i	i	.	.	.	.	.	.
c1ccc(-c2csc(Nc3cccnc3)n2)nc1	.	i	i	-6*	i	-84%*	i	-18%*	i	i	i
CCN(c1cccc(C)c1)S(=O)(=O)c1ccc2c(c1)NC(=O)CS2	i	i	i	i	i	.	.	.	.	.	.
CC(C)c1cc(-c2n[nH]c(=S)n2Cc2ccccc2)cs1	i	i	i	-16*	i	i	i	8.5%*	i	i	i
O=C(NC(Cc1ccccc1)C(=O)O)/C(=C/c1cccc([N+](=O)[O-])c1)NC(=O)c1ccco1 (stereo unspecified)	i	i	i	i	i	.	.	.	.	.	.
Clc1cccc(CSc2nnc(-c3sccc3-n3cccc3)o2)c1	i	i	i	i	i	.	.	.	.	.	.
Cc1cccc(OCC(=O)Nc2ccccc2N2CCN(C)CC2)c1	i	i	i	i	i	.	.	.	.	.	.
CCCC(C)C(=O)Nc1nc(C)c(-c2csc(Nc3ccc(Cl)cc3)n2)s1 (stereo unspecified)	i	i	i	-6*	i	i	i	i	i	i	i
C[C@H](NC(=O)c1ccco1)C(=O)Nc1ccc2c(c1)OCO2	i	i	i	i	i	.	.	.	.	.	.
CCOC(=O)/C(O)=C/c1ncc(C(F)(F)F)cc1Cl	i	i	i	i	i	.	.	.	.	.	.
CC1CCN(C(=O)c2ccc(COc3ccccc3Cl)o2)CC1	i	i	i	-6.2*	i	121%*	i	25%*	i	i	i
CN1CCN(c2ccc(NC(=O)c3ccc(Cl)cc3Cl)cc2)CC1	i	i	i	-5.9*	i	i	i	i	i	i	i

Screening data as filed in PubChem.
